Screening data as filed in PubChem.
SIAE primary: human SIAE inhibition, primary screen | Q9HAT2 | SIAE FP-Rh probe binding, fluorescence polarization | inhibition, % at 9.66 µM | actives 0.69% (n = 370,000) | AID 1053197;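 active = inhibition above a cutoff: mean of compounds within the control limits plus 3 SD of those, cut at about 17% in these data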;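 also: 0% = plate median of compound wells and 100% = probe without SIAE protein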
Target sequence (Q9HAT2 whole entry, looked up): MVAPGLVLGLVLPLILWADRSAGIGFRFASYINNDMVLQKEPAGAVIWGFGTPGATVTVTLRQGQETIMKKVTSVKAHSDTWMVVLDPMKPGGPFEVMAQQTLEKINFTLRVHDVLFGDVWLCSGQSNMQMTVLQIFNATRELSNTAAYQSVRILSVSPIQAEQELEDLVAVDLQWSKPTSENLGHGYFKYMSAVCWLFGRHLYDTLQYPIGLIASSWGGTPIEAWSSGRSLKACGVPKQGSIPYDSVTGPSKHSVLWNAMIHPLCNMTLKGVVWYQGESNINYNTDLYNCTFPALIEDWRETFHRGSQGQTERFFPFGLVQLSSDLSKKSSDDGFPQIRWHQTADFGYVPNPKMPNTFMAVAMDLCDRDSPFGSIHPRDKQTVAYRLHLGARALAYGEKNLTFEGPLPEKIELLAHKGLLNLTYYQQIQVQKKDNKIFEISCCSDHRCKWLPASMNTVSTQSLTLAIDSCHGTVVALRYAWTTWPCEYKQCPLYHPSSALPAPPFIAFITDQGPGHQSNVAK
GSTO1 inh: counter-screen for RBBP9 inhibitors: inhibitors of human GSTO1; AID 1974; P78417; actives 1.1% (n = 300,000); recombinant GSTO1, activity-based probe fluorescence polarization; inhibition, % at 5.96 µM;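 active = inhibition above the campaign mean inhibition plus 3 SD, cut at about 35% in these data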;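 also: 0% = GSTO1-1 with DMSO and 100% = wells lacking GSTO1-1 enzyme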
RBBP9 inh: human RBBP9 hydrolase inhibition; O75884; recombinant RBBP9, FP-Rh probe fluorescence polarization; inhibition, % at 7.94 µM; actives 0.2% (n = 220,000); AID 1515;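 active = inhibition above the campaign mean of all tested compounds plus 3 SD, cut at about 14% in these data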;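 also: plate controls were DMSO wells with RBBP9 for no effect and wells lacking RBBP9 protein for full effect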
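Measured by – fluorescence polarization · Test system – RBBP9 protein · Input – 2.5 µM RBBP9 dispensing solution, before mixing · Measure – percent inhibition from mP, scaled between DMSO and no-protein wells · Benchmarks – DMSO-treated enzyme wells and wells lacking RBBP9 · Times – preincubation 30 min plus labeling 45 min at 25 °C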
PAD4 FP inh: inhibitors of human PAD4; recombinant PAD4, RCA probe fluorescence polarization; inhibition, % at 6.36 µM; actives 0.41% (n = 330,000); AID 485272;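 active = percent inhibition above a cutoff equal to the mean of all tested compounds plus 3 SD, cut at about 15% in these data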;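 also: 0% = PAD4 with RCA probe and DMSO and 100% = probe without PAD4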
PRMT1 FP inh: blocks human protein arginine methyltransferase 1 | recombinant PRMT1, activity-based probe fluorescence polarization | Q99873 | AID 652257 | actives 1.3% (n = 370,000) | inhibition, % at 2.79 µM;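 active = inhibition above about 21% made by adding two undisclosed values, limit read from the data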
PRMT1 inh conf: PRMT1 (human) inhibition, FP confirmation; recombinant His-PRMT1, activity-based probe fluorescence polarization; actives 42% (n = 3,300); shares compounds with PRMT1 FP inh; inhibition, % at 2.79 µM;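 active = mean inhibition across replicates above the hit cutoff derived for the earlier primary screen, cut at about 22% in these data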
Starred values were filed as active, the others as inactive; / = no result given; + = active, no number. A selection: hits, their analogues and other compounds. The true share with any hit is near 2.7%.

SMILES	SIAE primary	GSTO1 inh	RBBP9 inh	PAD4 FP inh	PRMT1 FP inh	PRMT1 inh conf
COCCNC(=S)N/N=C(\C)c1ccccc1O	3	-7	-3	0	3	/
CCOC(=O)N1C(=O)C[C@](Sc2ccc(OC)cc2)(C(=O)N2CCCC2)[C@H]1c1ccc(OC)cc1	13	/	/	/	56*	40*
Cc1cc(N/N=C/c2cccc(Cl)c2)nc(NCc2ccccc2)n1	8	-3	-9	2	0	/
Cc1c(-c2n[nH]c(=S)n2-c2ccc(C(F)(F)F)cc2)nnn1-c1ccccc1	11	2	0	-5	30*	6
O=C(NCc1cccs1)[C@@H]1CSC2c3ccccc3C(=O)N21 (stereo partly drawn)	-13	-3	-17	-3	26*	34*
COc1ccc(C=NNc2nc3ccccc3s2)cc1	9	/	/	/	2	/
CO/N=C(\Cn1ncc(NC2CCCCC2)c(Br)c1=O)c1ccc(Cl)cc1	-2	-3	-6	-1	-1	/
Cc1ccc(-n2sc3cc(F)ccc3c2=O)c(C)c1	6	/	/	/	92*	81*
CC(=O)c1cccc(NC(=O)CSc2ccc(-c3ccco3)nn2)c1	5	10	/	-1	54*	66*
Cc1ccc(/C=C/C(=O)N2CCN(S(=O)(=O)c3ccc(C)c(C)c3)CC2)o1	6	0	-8	0	37*	52*
O=C(OCC(=O)N1CCCCC1)c1n[nH]c(=O)c2ccccc12	1	/	/	/	-2	/
N#Cc1c2c(c(=S)n(-c3ccccc3)c1N)CCCC2	8	2	4	2	26*	8
CC(C)=NNc1nc(-c2ccccc2)c(C)s1	1	6	7	-3	7	/
Oc1ccc(Nc2ccccc2F)c2cccnc12	12	/	/	/	42*	1
CN1Cc2c(N)cccc2C(c2ccccc2)C1 (stereo not drawn)	2	6	-10	2	44*	8
Nc1nc(Cl)nc(N(c2ccccc2)c2ccccc2)n1	4	13	-2	-5	0	/
O=C(/C=C/c1ccccc1)CCN1CCOCC1	3	/	/	/	27*	58*
COc1ccc(C2N3CC4(C)CN2CC(C)(C3)C4O)cc1OC (stereo not drawn)	7	-5	-6	-2	2	/
COc1cc2cc3c(N)c(C(=O)Nc4sc(C)c(C)c4C#N)sc3nc2cc1OC	-34	19	-7	-20	27*	2
O=C(c1[nH]c(C(F)(F)F)nc1-c1ccccc1)N1CCOCC1	6	/	/	/	6	/
Cc1nnc(SCC2=C(C(=O)O)N3C(=O)C(NC(=O)C(C)n4nc(C(F)(F)F)cc4C)C3SC2)s1 (stereo not drawn)	4	1	0	-3	28*	10
COc1ccccc1NC(=S)NCCSc1ccc(C)cc1	7	-6	-6	5	-2	/
O=C(COC(=O)c1ccc2ncsc2c1)NC(=O)c1ccccc1	-4	0	-8	4	27*	2
CC[C@@]1(C(=O)OC)N[C@H](CN(C)C(=O)Nc2ccccc2)[C@@H]2C(=O)N(C)C(=O)[C@@H]21	-4	/	/	-1	1	/
O=C(CCCl)Nc1nnc(SCC(=O)NC2CCCC2)s1	0	13	/	2	1	/
SMILES	SIAE primary	GSTO1 inh	RBBP9 inh	PAD4 FP inh	PRMT1 FP inh	PRMT1 inh conf
CCOC(=O)c1ccc(NC(=O)CC2Sc3ncnn3C2=O)cc1 (stereo not drawn)	2	0	-9	-1	55*	69*
O=C(CC1SC(=O)N(c2ccccc2)C1=O)Nc1ccc(Cl)cc1 (stereo not drawn)	1	-64	-4	-11	26*	92*
COc1ccc(C)cc1N	-4	/	/	/	3	/
Oc1ccc(Cl)cc1N=Cc1sc2ccccc2c1Cl	3	14	-8	-12	4	/
O=C(O)CCC(=NNC(=O)c1cccc(S(=O)(=O)N2CCCCC2)c1)c1ccccc1	10	/	/	1	-1	/
Oc1ccccc1/C=N/NC(=S)NC1CC2CCC1C2 (stereo not drawn)	6	-23	-1	-3	4	/
Cc1ccc(/C=C/C(=O)NC2CCCCCCC2)o1	6	2	-10	-5	50*	59*
O=C(Nc1ccc(Cl)c(C(F)(F)F)c1)NC1CC2CCCC(C1)N2Cc1ccccc1 (stereo not drawn)	-16	-13	-5	-7	4	/
CCc1nc2c(OCc3ccccc3C(=O)OC)cccn2c1N(C)C(=O)Nc1ccccc1OC	2	/	/	/	3	/
O=C(CSc1nc2cc(S(=O)(=O)N3CCOCC3)ccc2o1)Nc1c(F)cccc1F	2	6	3	-2	54*	47*
Cc1ccc2[nH]c(=O)c(C(c3nnnn3C3CCCC3)N3CCCc4ccccc43)cc2c1 (stereo not drawn)	-3	6	-4	0	35*	-3
Cc1ccc(/C=C2\CC(C)CC3=C2NC(=S)NC3c2ccc(C)cc2)cc1 (stereo not drawn)	-2	1	-11	0	38*	30*
CCCC(=O)Nc1cc(=O)[nH]c2ncnn12	4	-4	4	0	-2	/
O=C(COC(=O)c1cc(Br)ccc1O)NC1CCCCCC1	1	12	/	-5	6	/
CC(C)(C)c1nc2scc(-c3ccc(Br)cc3)c2c(=O)o1	-1	1	1	0	0	/
CC(=O)N(C)/C=C1\Sc2ccccc2C1=O	-20	9	-5	-2	78*	17
Cc1nc(-c2cccc(NC(=O)c3cc4cc(Br)ccc4oc3=O)c2)cs1	0	8	0	-1	-2	/
O=C(NC1CC1)c1cc(=S)[nH]c2ccccc12	6	/	/	-3	39*	19
N#C/C(=C\c1ccccc1[N+](=O)[O-])C(=O)NC1CCCCC1	3	3	-2	-2	32*	-2
Cc1cccc(NC(=O)CSc2nnc(C)n2Cc2ccccc2)c1	1	7	7	1	-1	/
O=c1c2ccccc2sn1-c1cc(S(=O)(=O)N2CCOCC2)ccc1N1CCCC1	6	-10	10	0	88*	80*
CCOC(=O)N1C(=O)C[C@](Sc2ccc(OC)cc2)(C(=O)N2CCN(C(C)=O)CC2)[C@H]1c1ccc(OC)cc1	5	/	/	/	54*	46*
C=CCn1c(Sc2ncc([N+](=O)[O-])s2)n[nH]c1=O	7	8	1	0	75*	61*
